ChEMBL document CHEMBL4024709, “Synthesis and biological evaluation of hypoxia-activated prodrugs of SN-38” (Eur J Med Chem, 2017)

Legend:
[1] = Stability of the compound in phosphate buffered saline assessed as compound remaining at 5 uM after 48 hrs by HPLC method; type: physicochemical; details: read-out: Stability
In short: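 Compound held in 10 mM PBS pH 7.4 at 37 °C for 48 h; percent remaining measured.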

NCI-H460 [2] = assay: Cytotoxicity against human NCI-H460 cells pretreated for 24 hrs under hypoxic condition followed by compound washout measured after 72 hrs by MTT assay; type: functional, cell-based
In short: (§1)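 HT29 in McCoy's 5A, H460 in RPMI 1640, each with 10% FBS and 1% pen-strep, 37 °C, 5% CO2. Seeded and grown 24 h, then exposed for 24 h to serial dilutions (DMSO ≤0.1% final) in hypoxia (94% N2/5% CO2/1% O2 chamber) or air.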

HT-29 [3] = assay: Cytotoxicity against human HT-29 cells pretreated for 24 hrs under normoxic condition followed by compound washout measured after 72 hrs by MTT assay; type: cell-based; in short: as §1
[4] = Stability of the compound in mouse liver microsomes assessed as compound remaining at 5 uM after 6 hrs in absence of NADPH by HPLC method; type: ADME, microsome; details: read-out: Stability
In short: (§2)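 Final mix: 5 µM compound, mouse liver microsomes 1 mg/mL, 5 mM MgCl2, ±1 mM NADPH, in 10 mM PBS pH 7.4 at 37 °C. Preincubated, then started by adding microsomes. Samples at 0–6 h quenched with cold methanol and centrifuged. Supernatant run on C18 HPLC (5–95% CH3CN/0.1% TFA, 373 nm); percent remaining at 6 h.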

HT-29 [5] = assay: Selectivity ratio of IC50 for human HT-29 cells under normoxic condition to IC50 for human HT-29 cells under hypoxic condition
[6] = Stability of the compound in mouse liver microsomes assessed as compound remaining at 5 uM after 6 hrs in presence of NADPH by HPLC method; type: ADME, microsome; details: read-out: Stability; in short: as §2
HT-29 [7] = assay: Cytotoxicity against human HT-29 cells pretreated for 24 hrs under hypoxic condition followed by compound washout measured after 72 hrs by MTT assay; type: functional, cell-based; in short: as §1
NCI-H460 [8] = assay: Selectivity ratio of IC50 for human NCI-H460 cells under normoxic condition to IC50 for human NCI-H460 cells under hypoxic condition
NCI-H460 [9] = assay: Cytotoxicity against human NCI-H460 cells pretreated for 24 hrs under normoxic condition followed by compound washout measured after 72 hrs by MTT assay; type: cell-based; in short: as §1

SMILES	remaining at 48 h, 5 µM [1] [%]	IC50 (NCI-H460 [2]) [µM]	IC50 (HT-29 [3]) [µM]	remaining at 6 h, 5 µM [4] [%]	Ratio IC50 (HT-29 [5])	remaining at 6 h, 5 µM [6] [%]	IC50 (HT-29 [7]) [µM]	Ratio IC50 (NCI-H460 [8])	IC50 (NCI-H460 [9]) [µM]
CCc1c2c(nc3ccc(OC(=O)N(C)CCN(C)C(=O)OCc4cnc([N+](=O)[O-])n4C)cc13)-c1cc3c(c(=O)n1C2)COC(=O)[C@]3(O)CC	99	7.56	> 100	92	>1.32	13	75.9	1.09	8.27
CCc1c2c(nc3ccc(OCc4cnc([N+](=O)[O-])n4C)cc13)-c1cc3c(c(=O)n1C2)COC(=O)[C@]3(O)CC	100	0.14	14.9	94	3.82	72	3.89	3.71	0.52
CCc1c2c(nc3ccc(O)cc13)-c1cc3c(c(=O)n1C2)COC(=O)[C@]3(O)CC [7-ETHYL-10-HYDROXYCAMPTOTHECIN]		0.06	2.74		0.74		3.71	0.83	0.05
Cn1c(COP(=O)(NCCBr)NCCBr)cnc1[N+](=O)[O-] [EVOFOSFAMIDE]		9.08	> 100		>2.02		49.5	5.61	51
